SMILES strings stand for the structures. Where only a bound is given, the exact number is not on record here.

The text below walks through data of ChEMBL document CHEMBL4229446, “Development of Novel Monoamine Oxidase-B (MAO-B) Inhibitors with Reduced Blood-Brain Barrier Permeability for the Potential Management of Noncentral Nervous System (CNS) Diseases” (J Med Chem, 2018).

Data set [1] in a line: Metabolic stability in mouse plasma assessed as parent compound remaining at 5 uM after 4 hrs by UPLC-MS/MS analysis. Type of data set: ADME, cell-free. The note with it: read-out: Stability. Put shortly: (§1)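 Compound at 5 μM was incubated in mouse or human plasma at 37 °C with shaking. Sampled at 0, 5, 15, 30, 60, 120 and 240 min and stopped with ice-cold acetonitrile/0.1% formic acid containing internal standard. Supernatants analysed by UPLC-MS/MS for parent remaining. Run in triplicate.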

The nature of data set [2]: Metabolic stability in cryopreserved mouse hepatocytes assessed as parent compound remaining at 1 uM after 60 mins by UPLC-MS/MS analysis. Type of data set: ADME, cell-based, Hepatocyte. The settings on record: read-out: Stability.
The subject of data set [3] is Mus musculus. Nature of the data set: Acute toxicity in C57BL/6 mouse assessed as abnormal clinical signs at […], po administered as single dose measured after 24 hrs post-injection. The note with it: in vivo. It is filed as organism-based.
A short description of data set [4]: Apparent half-life of the terminal disposition phase in C57BL/6 mouse plasma at 24.5 mg/kg, sc administered as single dose measured 24 hrs by UPLC-MS/MS analysis. Type of data set: ADME, organism-based. The settings on record: read-out: t1/2 lambda z (converted). Put shortly:
(§2)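 15 animals dosed, 3 sacrificed at each of 1, 2, 4, 6 and 24 h. Plasma and brain homogenate were extracted and quantified by UPLC-MS/MS. Parameters came from noncompartmental analysis. Values above or below the limit of quantification, or undetected, were omitted. Kp = AUClast brain/plasma.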

Data set [5] is described as follows: Ratio of AUClast in brain to plasma in C57BL/6 mouse at 24.5 mg/kg, po administered as single dose measured 24 hrs by UPLC-MS/MS analysis. It is filed as ADME, organism-based. Put shortly:
as §2

The nature of data set [6]: Metabolic stability in human liver microsomes assessed as parent compound remaining at 1 uM after 60 mins by UPLC-MS/MS analysis. Type of data set: ADME, microsome. The note with it: liver microsomes, read-out: Stability. The method, boiled down:
(§3)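 Compound at 1 μM with 0.5 mg/mL mouse or human liver microsomes in 100 mM potassium phosphate pH 7.4, 3.3 mM MgCl2, 1 mM NADPH, at 37 °C. Started with NADPH; minus-NADPH control run. Stopped at 0, 5, 15, 30, 45 and 60 min with acetonitrile/formic acid plus internal standard. Parent remaining by UPLC-MS/MS, in triplicate.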

For data set [7], the system named is Mus musculus. Nature of the data set: Acute toxicity in C57BL/6 mouse assessed as abnormal clinical signs at […], iv administered as single dose measured after 24 hrs post-injection. Type of data set: organism-based. The note with it: in vivo.
The test system of a further data set is P-gp (MDR1). Nature of the data set: Efflux ratio of apparent permeability in MDCK2-MDR1 cells at 10 uM after 1 hr in absence of P-gp inhibitor verapamil by UPLC-MS/MS analysis. It is filed as ADME, cell-based, Canis lupus familiaris. The settings on record: dog, MDCK-MDR1. Put shortly:
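MDCK-WT (MEM-α/10% FBS) or MDCK-MDR1 II (DMEM/10% FBS) cells were grown 3 days on 12-well transwells. Integrity was checked by TEER and 100 μM Lucifer yellow. Cells were washed in HBSS/10 mM HEPES. Compound at 10 μM was added apically or basally, in triplicate, ±100 μM verapamil. Receiver sampled at 1 h by UPLC-MS/MS. Efflux ratio = Papp B→A / Papp A→B.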

Data set [8] has as its system Mus musculus. Nature of the data set: Acute toxicity in C57BL/6 mouse assessed as abnormal clinical signs at […], sc administered as single dose measured after 24 hrs post-injection. Type of data set: organism-based. The note with it: in vivo.
A short description of data set [9]: Tmax in C57BL/6 mouse brain at 24.5 mg/kg, sc administered as single dose measured 24 hrs by UPLC-MS/MS analysis. It is filed as ADME, organism-based. Put shortly: (§4)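 Brain portion homogenised in 50 mM ammonium formate with beads, acidified organic extraction, UPLC-MS/MS. ng/g read as ng/mL. Noncompartmental analysis; values above or below quantification limit, or undetected, excluded.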

Data set [10] is described as follows: Tmax in C57BL/6 mouse brain at 24.5 mg/kg, po administered as single dose measured 24 hrs by UPLC-MS/MS analysis. It is filed as ADME, organism-based. The method, boiled down:
as §4

The nature of data set [11]: Tmax in C57BL/6 mouse brain at 24.5 mg/kg, iv administered as single dose measured 24 hrs by UPLC-MS/MS analysis. It is filed as ADME, organism-based. Put shortly: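 Brains weighed, portion bead-homogenised in 50 mM ammonium formate, extracted in acidified organic solvent, quantified by UPLC-MS/MS. ng/g taken as ng/mL. Tmax from noncompartmental analysis.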
Data set [12] in a line: Metabolic stability in human plasma assessed as parent compound remaining at 5 uM after 4 hrs by UPLC-MS/MS analysis. It is filed as ADME, cell-free. The settings on record: read-out: Stability. Put shortly:
as §1

Data set [13] can be described thus: Efflux ratio of apparent permeability in MDCK-WT cells at 10 uM after 1 hr in absence of P-gp inhibitor verapamil by UPLC-MS/MS analysis. The settings on record: dog.
Data set [14] concerns the target T1, Amine oxidase [flavin-containing] A (Homo sapiens, UniProt P21397).
T1 sequence (P21397 whole entry): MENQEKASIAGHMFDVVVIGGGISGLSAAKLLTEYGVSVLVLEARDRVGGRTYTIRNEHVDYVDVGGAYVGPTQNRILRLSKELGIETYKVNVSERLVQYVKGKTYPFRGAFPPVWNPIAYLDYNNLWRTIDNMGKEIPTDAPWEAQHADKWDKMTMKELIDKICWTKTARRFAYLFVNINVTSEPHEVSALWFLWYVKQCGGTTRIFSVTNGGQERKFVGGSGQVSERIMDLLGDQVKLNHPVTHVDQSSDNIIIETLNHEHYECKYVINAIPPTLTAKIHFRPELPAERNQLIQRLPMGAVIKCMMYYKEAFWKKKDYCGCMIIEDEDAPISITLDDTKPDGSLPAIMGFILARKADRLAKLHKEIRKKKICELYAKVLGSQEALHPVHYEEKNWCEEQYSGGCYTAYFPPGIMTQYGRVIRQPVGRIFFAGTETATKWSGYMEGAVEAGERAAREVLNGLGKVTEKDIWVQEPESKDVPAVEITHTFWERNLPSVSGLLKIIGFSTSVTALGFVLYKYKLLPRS
Nature of the data set: Inhibition of human recombinant MAO-A expressed in baculovirus infected BTI-TN-5B1-4 insect cells using tyramine as substrate preincubated for 1 hr followed by substrate addition and measured after 30 mins by resazurin dye-based fluorescence assay.

A short description of data set [15]: Metabolic stability in mouse liver microsomes assessed as parent compound remaining at 1 uM after 60 mins in presence of NADPH by UPLC-MS/MS analysis. The settings on record: read-out: Stability. It is filed as ADME, microsome. Put shortly:
as §3

Data set [16] is described as follows: Cmax in C57BL/6 mouse brain at 23.4 mg/kg, po administered as single dose measured 24 hrs by UPLC-MS/MS analysis. Type of data set: ADME, organism-based. Set-up: dose 23.4 mg/kg, route oral. Put shortly: (§5)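 15 animals dosed, 3 killed at each of 1, 2, 4, 6 and 24 h. Plasma and brain homogenate (ammonium formate, acidified organic extraction) assayed by UPLC-MS/MS, brain ng/g taken as ng/mL. Noncompartmental parameters exclude values above/below quantification limit or undetected. Kp = AUClast brain/plasma.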

Data set [17] in a line: Apparent half-life of the terminal disposition phase in C57BL/6 mouse brain at 23.4 mg/kg, sc administered as single dose measured 24 hrs by UPLC-MS/MS analysis. Type of data set: ADME, organism-based. The note with it: read-out: t1/2 lambda z (converted). The method, boiled down: as §5
A short description of data set [18]: Tmax in C57BL/6 mouse plasma at 23.4 mg/kg, sc administered as single dose measured 24 hrs by UPLC-MS/MS analysis. Type of data set: ADME, organism-based. Put shortly:
as §5

Data set [19] can be described thus: Apparent half-life of the terminal disposition phase in C57BL/6 mouse plasma at 23.4 mg/kg, sc administered as single dose measured 24 hrs by UPLC-MS/MS analysis. Type of data set: ADME, organism-based. The settings on record: read-out: t1/2 lambda z (converted). The method, boiled down:
as §5

For `C[C@H](Cc1ccc(OCc2ccc(Br)c(Cl)c2)cc1)N(C)CC(=O)O`, the remaining at 4 h, 5 µM in data set [1] and in [12] was not below 75% each time. In addition, the remaining at 1 h, 1 µM in [2] was not below 90%; in data set [6] it was not below 90%; in data set [15], 93.4%. Moreover, the Activity entry in the data set with Mus musculus [3], in the data set with Mus musculus [7] and in the data set with Mus musculus [8] was “Non-Toxic” in each case. Moreover, the half-life in data set [4] is 4.81 h. For the same compound, the Kp at 24 h in data set [5] is 0.12. In addition, the efflux ratio at 1 h, 10 µM in the data set with P-gp (MDR1) came out at 2.12; in [13], 1.33. Also, the results for the Tmax in data set [9], in data set [10] and in data set [11] were 6 h, 6 h and 4 h, respectively. For the same compound, in [14], the IC50 is more than 50 µM.

For `CN(CC(=O)O)[C@H](CC#N)Cc1ccc(OCc2ccc(Cl)c(Cl)c2)cc1`, the remaining at 4 h, 5 µM in data set [1] and in data set [12] was not below 75% throughout. The same compound gave a Cmax in data set [16] of 91.9 ng/mL. The remaining at 1 h, 1 µM in data set [2] is 64%; in [6] it was not below 90%; in data set [15], 39%. Moreover, the Activity result in the data set with Mus musculus [3], in the data set with Mus musculus [7] and in the data set on Mus musculus [8] was “Non-Toxic” in each case. Further, the efflux ratio at 1 h, 10 µM was 1.14 in the data set on P-gp (MDR1) and 1.07 in data set [13]. In addition, the half-life was 1.07 h in [17] and 3.62 h in [19]. The Tmax in data set [18] was 1 h. Besides, in data set [14], the IC50 is 126 µM.
